Measurements gathered from unrelated publications.
SLC6A2: Sodium-dependent noradrenaline transporter (SLC6A2, Homo sapiens, UniProt P23975)
NPSR1: Neuropeptide S receptor (NPSR1, Homo sapiens, UniProt Q6W5P4)
NQO2: Ribosyldihydronicotinamide dehydrogenase [quinone] (NQO2, Homo sapiens, UniProt P16083)
MC4R: Melanocortin receptor 4 (MC4R, Homo sapiens, UniProt P32245)

SMILES	target	assay	setting	endpoint	value
CCCOC(=O)[C@@]12C[C@@H]1[C@@H](n1cnc3c(NC)nc(C#Cc4ccc(Cl)s4)nc31)[C@H](O)[C@@H]2O	SLC6A2	ligand displacement, radioligand	cell membranes	Ki	> 10 µM
COc1ccc(-c2nsc(NC(=O)[C@@H]3C[C@H]3C)c2C)cc1	Metabotropic glutamate receptor 3 (GRM3, Homo sapiens, UniProt Q14832)	calcium signal, agonist	–	EC50	> 25 µM
CCOC(=O)[C@@]12C[C@@H]1[C@@H](n1ccc3c(NCCc4ccccc4)nc(C#Cc4ccccc4)nc31)[C@H](O)[C@@H]2O	SLC6A2	ligand displacement, radioligand	–	Ki	2.82 µM
COc1cccc(C2c3c(ncn(-c4ccc(C#N)cc4)c3=N)Oc3ccc4ccccc4c32)c1 (centres unmarked)	NPSR1	cAMP, antagonist, TR-FRET	–	IC50	5.52 µM
Clc1ccc2c(c1)N(CCCN1CCN(CCCc3ccccc3)CC1)c1ccccc1S2	Trypanothione reductase (TPR, Trypanosoma cruzi, UniProt P28593)	enzyme activity, inhibitor, absorbance	–	Ki	0.331 µM
COc1cccc(C2c3c(ncn(-c4cccc(Cl)c4)c3=N)Oc3ccc4ccccc4c32)c1 (centres unmarked)	NPSR1	cAMP, antagonist, TR-FRET	–	IC50	15.4 µM
Cc1cnc(-c2ccc(-c3ccc(NC(=O)Nc4c(F)cc(F)cc4F)cc3F)c3c2C(=O)NC3)[nH]1	Dual specificity mitogen-activated protein kinase kinase 5 (MAP2K5, Homo sapiens, UniProt Q13163)	binding, competition with immobilised ligand	–	Kd	0.0008 µM
CC(C)C[C@H](NC(=O)[C@H](Cc1c[nH]cn1)NC(=O)[C@H](CCCNC(=N)N)NC(=O)[C@H](CCCNC(=N)N)NC(=O)[C@@H](NC(=O)CNC(=O)[C@H](Cc1c[nH]cn1)NC(=O)[C@@H]1CCCN1C(=O)[C@H](CO)NC(=O)[C@@H]1CCCN1)[C@@H](C)O)C(=O)N1CCC[C@H]1C(=O)N[C@@H](CO)C(=O)N1CCC[C@H]1C(=O)N1CCC[C@H]1C(=O)O	Growth factor receptor-bound protein 2 (GRB2, Homo sapiens, UniProt P62993)	binding, NMR	pH 7.6	Kd	400 µM
CCOC(=O)c1ccccc1	Or67a (Drosophila melanogaster, UniProt Q9VT08)	binding, MST	–	Kd	~0.5 µM
O=C(O)Cc1ccccc1Nc1c(Cl)cccc1Cl	NQO2	enzyme activity, inhibitor	–	Ki	> 1000 µM
CSSc1ccccc1C(=O)O	srtA (Staphylococcus aureus, UniProt Q2FV99)	enzyme activity, inhibitor, fluorescence	pH 7.5	Ki	367 µM
NC(=O)N1c2ccccc2C=Cc2ccccc21	NQO2	enzyme activity, inhibitor	–	Ki	> 500 µM
COc1ccc(C2c3c(ncn(CCc4ccccc4)c3=N)Oc3ccc4ccccc4c32)cc1OC (centres unmarked)	NPSR1	calcium signal, antagonist	–	IC50	> 30 µM
CC(C)C1=Cc2ccc3c(c2C(=O)C1=O)CCCC3(C)C	Cholinesterase (BCHE, Homo sapiens, UniProt P06276)	enzyme activity, inhibitor	–	Ki	> 100 µM
COc1cccc(C2c3c(ncn(-c4ccccc4Cl)c3=N)Oc3ccc4ccccc4c32)c1 (centres unmarked)	NPSR1	calcium signal, antagonist	–	IC50	5.51 µM
CCN(CC)Cc1cc(Nc2ccnc3cc(Cl)ccc23)ccc1O	NQO2	enzyme activity, inhibitor	–	Ki	160 µM
COc1cccc(C2c3c(ncn(-c4ccc(Br)cc4)c3=N)Oc3ccc4ccccc4c32)c1 (centres unmarked)	NPSR1	cAMP, antagonist, TR-FRET	–	IC50	15.4 µM
CC[C@H](C)[C@H](NC(=O)CN)C(=O)N[C@H](C(=O)N[C@@H](CC(N)=O)C(=O)N[C@H](C(=O)N[C@@H](CC(C)C)C(=O)N[C@@H](CCC(N)=O)C(=O)N[C@@H](CCCCN)C(=O)N[C@@H](Cc1ccc(O)cc1)C(=O)N[C@@H](Cc1ccc(O)cc1)C(=O)N[C@@H](CO)C(=O)N[C@@H](CCCNC(=N)N)C(=O)N[C@H](C(=O)N[C@@H](CCCNC(=N)N)C(=O)NCC(=O)NCC(=O)N[C@@H](CCCNC(=N)N)C(=O)N[C@@H](CO)C(=O)N[C@@H](C)C(=O)N[C@H](C(=O)N[C@@H](CC(C)C)C(=O)N[C@@H](CO)C(=O)N[C@H]1CSSC[C@@H](C(=O)N[C@@H](CCCNC(=N)N)C(=O)N[C@@H](CCCNC(=N)N)C(=O)N[C@@H](CCCCN)C(=O)N[C@@H](CCCCN)C(N)=O)NC(=O)[C@H](CO)NC(=O)[C@H](CCCCN)NC(=O)[C@H](CCCNC(=N)N)NC(=O)CNC(=O)[C@H](CCCNC(=N)N)NC(=O)[C@H]([C@@H](C)O)NC(=O)[C@H](CO)NC(=O)[C@H](CO)NC(=O)[C@H](CCCCN)NC(=O)CNC(=O)[C@H]([C@@H](C)CC)NC(=O)[C@H](CCC(N)=O)NC(=O)[C@H](CCC(=O)O)NC(=O)[C@H](CCC(=O)O)NC(=O)[C@H](CCCCN)NC(=O)[C@@H]2CCCN2C(=O)[C@H](CC(C)C)NC1=O)C(C)C)C(C)C)[C@@H](C)O)[C@@H](C)CC	MC4R	ligand displacement in cells	–	Ki	0.292 µM
CCCC[C@H](NC(=O)[C@H](CO)NC(=O)[C@H](Cc1ccc(O)cc1)NC(=O)[C@H](CO)NC(C)=O)C(=O)N[C@@H](CCC(=O)O)C(=O)N[C@@H](Cc1c[nH]cn1)C(=O)N[C@@H](C)C(=O)N[C@@H](CCCNC(=N)N)C(=O)N[C@@H](Cc1c[nH]c2ccccc12)C(=O)NCC(=O)N[C@@H](CCCCN)C(=O)N1CCC[C@H]1C(=O)N[C@H](C(=O)NCC(=O)N[C@@H](CCCCN)C(=O)N[C@@H](CCCCN)C(=O)N[C@@H](CCCNC(=N)N)C(N)=O)C(C)C	MC4R	cAMP, agonist	–	EC50	0.257 µM
O=C(NCc1ccccc1)Nc1ncnc2c1C(c1ccccc1)c1c(ccc3ccccc13)O2 (centres unmarked)	NPSR1	calcium signal, antagonist	–	IC50	> 30 µM
Nc1ncnc2c1ncn2[C@@H]1O[C@H](COP(=O)(O)OP(=O)(O)OP(=O)(O)OP(=O)(O)OP(=O)(O)OC[C@H]2O[C@@H](n3cnc4c(N)ncnc43)[C@H](O)[C@@H]2O)[C@@H](O)[C@H]1O	adk (Escherichia coli, UniProt P69441, R131A)	binding, ITC	–	Kd	0.576 µM
CCN(CC)CCCC(C)Nc1cnc(C(=O)Nc2ccc(Cl)c3cccnc23)cn1 (centres unmarked)	Muscarinic acetylcholine receptor M5 (CHRM5, Homo sapiens, UniProt P08912)	cell-free assay, radioligand	–	Ki	0.219 µM
Nc1ncnc2c1ncn2[C@@H]1O[C@H](COP(=O)(O)OP(=O)(O)OP(=O)(O)O)[C@@H](O)[C@H]1O	dnaA (Escherichia coli, UniProt P03004)	binding	–	Kd	0.04 µM
CC(C)[C@@H](CC[C@@H](C)[C@H]1CC[C@H]2[C@@H]3[C@H](O)C[C@H]4C[C@@H](NCCCNCCCCNCCCN)CC[C@]4(C)[C@H]3CC[C@]12C)OS(=O)(=O)O	Tyrosine-protein phosphatase non-receptor type 12 (PTPN12, Homo sapiens, UniProt Q05209)	enzyme activity, inhibitor	–	Ki	40 µM
CN1CCN(C2=Nc3cc(Cl)ccc3Nc3ccccc32)CC1	NQO2	enzyme activity, inhibitor	–	Ki	746 µM
N=c1c2c(ncn1Cc1ccccc1)Oc1ccc3ccccc3c1C2c1ccccc1 (centres unmarked)	NPSR1	calcium signal, antagonist	–	IC50	> 30 µM
